# High-throughput results deposited in PubChem by Broad Institute.
# A1 apoptosis 2: compounds inhibiting A1, read as caspase activation. MEF A1-2A-BIM cells, caspase-Glo luminescence, 3 h; percent of clofoctol response, DMSO zero. caspase activation, % (no concentration beside the values). 24,000 tested, under 10 active. AID 2465; in the data active means caspase activation above about 5.9%; inconclusive means no clear call, values can overlap the other calls; inactive means below about 2.2%
#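 System: mouse embryonic fibroblasts co-expressing A1 and BIM (A1-2A-BIM), primed for A1 dependence; amount: 2500 cells/well; doses: 50 nL pinned compound; schedule: cells settled overnight, compound exposure 3 h at 37 °C, 5% CO2; detection: Caspase-Glo 3/7 luminescence, 1 h at room temperature; read-out: Caspase-3/7 activation, seen as rise in luminescence signal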
# INS-1E ATP HTS: preserves ATP levels in cytokine-treated INS-1E cells. 20,000 tested, 0.1% active. INS-1E cytokine-induced death, ATP luminescence, 48 h; normalised: neutral wells 0, positive control 100. protection from cytokine-induced ATP loss, % at 10 µM. AID 488910;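 active means mean replicate protection from cytokine-induced ATP loss at least 50% and at least 75% of replicates each reaching 50%; inconclusive means meets only one of the two criteria, mean or replicate share; inactive means fails both the mean and replicate share criteria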
#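 Assay system – rat INS-1E insulinoma cell line · Quantity – 8000 cells per well · Buffer or medium – RPMI without phenol red, 5% FBS · Schedule – 48 h co-treatment, 10 min post-lysis read · Technique – luminescent ATP assay (CellTiter-Glo)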
# T cruzi intra: intracellular Trypanosoma cruzi inhibition. 22,000 tested, 4.9% active. intracellular Trypanosoma cruzi in host cells, plate reader. activity score (inhibition), % at 5.01 µM; in the data active means activity score above about 55%; inconclusive means no clear call, values can overlap the other calls;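 further: parasites and compound incubated about four days before reading; 0% = median of neutral control wells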
# Active calls of the source: *; ? = inconclusive; · = no result given. Shown is part of a subset that was picked to be rich in hits.
SMILES,A1 apoptosis 2,INS-1E ATP HTS,T cruzi intra
COc1ccc(S(=O)(=O)Nc2ccc3c(c2)CC(=O)N([C@@H](C)CO)C[C@@H](C)[C@@H](CN(C)Cc2ccc(Cl)c(Cl)c2)O3)cc1,·,-39,63*
C[C@H](CO)N1C[C@H](C)[C@H](CN(C)Cc2ccc3c(c2)OCO3)Oc2c(NC(=O)Nc3ccc(F)cc3)cccc2C1=O,·,-22,50
C[C@H]1CN([C@@H](C)CO)C(=O)c2cc(NC(=O)Nc3cccc4ccccc34)ccc2O[C@H]1CN(C)Cc1ccccc1,1,-5,-16
CC(=O)N1Cc2ccccc2C[C@@]2(N=C(c3ccc(OCCCO)cc3)O[C@H]2c2ccccc2)C1=O,0,·,·
O=C(CCCCCCC(=O)N/N=C/c1cccnc1)NO,0,·,·
O=C1O[C@H](c2ccccc2)[C@H](c2ccccc2)N2[C@H]1[C@@H](C(=O)NC[C@H](O)c1ccccc1)[C@]1(C(=O)Nc3ccc(C#CCCO)cc31)[C@H]2c1ccccc1OCCO,1,·,·
C[C@@H]1CN([C@H](C)CO)C(=O)Cc2cc(NC(=O)Nc3ccc(C(F)(F)F)cc3)ccc2O[C@H]1CN(C)Cc1ccc2c(c1)OCO2,-1,0,8
C=CCOC(=O)C(=O)/C=C/C(C)(C)C,0,·,·
C[C@H](CO)N1C[C@H](C)[C@H](CN(C)CC2CCCCC2)Oc2ccc(NC(=O)Nc3cccc4ccccc34)cc2CC1=O,·,4,61*
C[C@H]1CN([C@@H](C)CO)C(=O)c2cccc(NC(=O)Nc3ccc(C(F)(F)F)cc3)c2O[C@H]1CN(C)S(=O)(=O)c1cccs1,-1,-21,25
COc1ccc(S(=O)(=O)Nc2ccc3c(c2)CC(=O)N([C@@H](C)CO)C[C@@H](C)[C@@H](CN(C)S(=O)(=O)c2ccc(Cl)cc2)O3)cc1,·,7,60*
C[C@H](CO)N1C[C@H](C)[C@@H](CN(C)Cc2ccc(C(=O)Nc3ccccc3N)cc2)Oc2c(NC(=O)Nc3ccccc3)cccc2C1=O,·,6,61*
C[C@H](CO)N1C[C@H](C)[C@@H](CN(C)Cc2ccc(-c3ccccc3)cc2)Oc2c(NC(=O)CCCCCC(=O)Nc3ccccc3N)cccc2C1=O,1,-4,75*
C[C@H]1CN([C@@H](C)CO)C(=O)Cc2cc(NC(=O)Nc3ccccc3)ccc2O[C@@H]1CN(C)Cc1ccc(C(=O)Nc2ccccc2N)cc1,-1,·,·
COc1ccc(S(=O)(=O)Nc2ccc3c(c2)CC(=O)N([C@H](C)CO)C[C@H](C)[C@H](CN(C)S(=O)(=O)c2ccc(Cl)cc2)O3)cc1,-1,4,23
Cc1ccccc1/C=N/NC(=O)c1cccc(C(=O)NO)c1,-2,-3,-20
COc1ccc(NC(=O)N(C)C[C@@H]2Oc3ncc(C#Cc4ccc(C(F)(F)F)cc4)cc3C(=O)N([C@H](C)CO)C[C@@H]2C)cc1,0,·,83*
COc1ccc([C@H]2C[C@H]3C(I)=CC2C(=O)[C@]32CO2)cc1OC,0,·,·
COc1cc(Cl)c(/C=N/NC(=O)c2ccc(C(=O)NO)cc2)c(Cl)c1OC,0,32,16
C[C@H](CO)N1C[C@H](C)[C@@H](CN(C)Cc2ccc(Cl)c(Cl)c2)Oc2c(NC(=O)Nc3ccc(C(F)(F)F)cc3)cccc2C1=O,-1,-40,82*
C[C@H]1CN([C@@H](C)CO)C(=O)Cc2cc(N(C)C)ccc2O[C@@H]1CN(C)Cc1ccc(Cl)c(Cl)c1,·,-8,72*
COc1ccc(S(=O)(=O)Nc2ccc3c(c2)CC(=O)N([C@H](C)CO)C[C@@H](C)[C@@H](CN(C)S(=O)(=O)c2ccc(Cl)cc2)O3)cc1,1,14,60*
COc1cccc(/C=C2\SC(=S)N(CCCC(=O)O)C2=O)c1,-2,·,·
COc1ccc(CN(C)C[C@H]2Oc3ccc(NC(=O)C4CCCCC4)cc3CC(=O)N([C@H](C)CO)C[C@H]2C)cc1,-1,-6,-1
C[C@H]1CN([C@@H](C)CO)C(=O)c2cc(NS(=O)(=O)c3ccc(Cl)cc3)ccc2O[C@H]1CN(C)Cc1ccc(C(=O)Nc2ccccc2N)cc1,·,37,73*
SMILES,A1 apoptosis 2,INS-1E ATP HTS,T cruzi intra
C[C@@H]1CN([C@H](C)CO)C(=O)Cc2cc(NC(=O)Nc3ccc4c(c3)OCO4)ccc2O[C@H]1CN(C)Cc1ccc(C(=O)Nc2ccccc2N)cc1,-1,·,·
COc1ccc(S(=O)(=O)Nc2ccc3c(c2)CC(=O)N([C@H](C)CO)C[C@H](C)[C@H](CN(C)CC2CCCCC2)O3)cc1,·,-25,-4
C[C@H](CO)N1C[C@H](C)[C@@H](CN(C)CC2CCCCC2)Oc2c(NC(=O)c3nc4ccccc4s3)cccc2C1=O,·,-41,64*
C[C@@H]1CN([C@@H](C)CO)C(=O)Cc2cc(NC(=O)Cc3cn(C)c4ccccc34)ccc2O[C@@H]1CN(C)Cc1ccncc1,0,-9,65*
C[C@H](CO)N1C[C@H](C)[C@H](CN(C)S(=O)(=O)c2ccc(F)cc2)Oc2ncc(-c3cccc(C(F)(F)F)c3)cc2C1=O,-1,·,89*
Cc1cccc(CN(C)C[C@@H]2Oc3ncc(-c4cccc(F)c4)cc3C(=O)N([C@H](C)CO)C[C@@H]2C)c1,2,·,40
O=C(CCCCCCC(=O)Nc1ccccc1O)N/N=C/c1cc(Cl)cc(Cl)c1O,1,2,27
NC(=O)COc1ccccc1/C=N/NC(=O)c1ccccc1O,-1,-4,-34
C[C@@H]1CN([C@H](C)CO)C(=O)c2cccc(NS(=O)(=O)c3ccc(Cl)cc3)c2O[C@H]1CN(C)Cc1ccc(C(=O)Nc2ccccc2N)cc1,0,2,65*
C[C@H](CO)N1C[C@H](C)[C@H](CN(C)S(=O)(=O)c2cccc(F)c2)Oc2ncc(-c3cccc(C(F)(F)F)c3)cc2C1=O,·,·,59*
NC(=O)COc1ccc(/C=N/NC(=O)CCCCC(=O)NO)cc1,1,4,-4
C[C@H](CO)N1C[C@H](C)[C@H](CN(C)S(=O)(=O)c2ccc(F)cc2)Oc2ncc(-c3cc4ccccc4o3)cc2C1=O,·,·,52
CC(/C=C/C(=O)NO)=C\c1cccc(OCc2ccc(-c3ccncc3)cc2)c1,0,·,·
C[C@H]1CN([C@@H](C)CO)C(=O)c2cc(N(C)C)ccc2O[C@H]1CN(C)Cc1ccc(C(=O)Nc2ccccc2N)cc1,·,6,17
COc1cc2c(cc1OC)CN(C(=O)[C@@H]1[C@H]3C(=O)O[C@H](c4ccccc4)[C@H](c4ccccc4)N3[C@H](c3ccccc3OCCO)[C@@]13C(=O)Nc1ccc(C#CCCO)cc13)CC2,-2,·,·
C[C@H]1CN([C@@H](C)CO)C(=O)c2cccc(NC(=O)NC3CCCCC3)c2O[C@@H]1CN(C)Cc1ccc(Oc2ccccc2)cc1,·,-21,49
C[C@@H]1CCCCO[C@H](CN(C)S(=O)(=O)c2ccc(Cl)cc2)[C@H](C)CN([C@@H](C)CO)C(=O)c2cc(NC(=O)Nc3ccc(C(F)(F)F)cc3)ccc2O1,0,·,·
